Measurements of several laboratories.
Protocols differ between the studies behind these lines.
Organism: Staphylococcus aureus
Effect on: microbial growth

| Compound | test | test system | conditions | MIC |
| --- | --- | --- | --- | --- |
| Cn1cnc2c(F)c(Nc3ccc(Br)cc3Cl)c(C(=O)NOCCO)cc21 | – | NCTC8325 | – | > 30 µM |
| O=C(O)CN1C(=O)/C(=C/c2ccc(-c3ccc(N(c4ccccc4)c4ccccc4)cc3)cc2)SC1=S | broth dilution | ATCC6538 | – | 3.9 µg/mL |
| Cc1ccc2nc(-c3c(F)cccc3Cl)[nH]c2c1 | broth dilution | ATCC29213 MSSA | – | 64 µg/mL |
| COc1cc2/c(=N/c3ccc(Br)cc3F)nc[nH]c2cc1OCC1CCN(C)CC1 | – | NCTC8325 | – | > 30 µM |
| C/C(=C\c1ccc(O)cc1)C(=O)Nc1ccc(C(=O)N[C@@H](CC(N)=O)C(=O)Nc2ccc(C(=O)Nc3ccc(C(=O)Nc4ccc(C(=O)O)cc4)c(O)c3OC(C)C)cc2)cc1 | – | ATCC29213 | – | 0.25 µg/mL |
| COC(=O)/C(C#N)=C1\Nc2ccccc2O1 | – | – | – | > 128 µg/mL |
| Clc1ccc(-c2nc3ccccc3n2Cc2ccccc2)cc1Cl | broth dilution | ATCC29213 MSSA | – | 8 µg/mL |
| CN[C@H](CC(C)C)C(=O)N[C@H]1C(=O)N[C@@H](CC(N)=O)C(=O)N[C@H]2C(=O)N[C@H]3C(=O)N[C@H](C(=O)N[C@H](C(=O)O)c4cc(O)cc(O)c4-c4cc3ccc4O)[C@H](O)c3ccc(c(Cl)c3)Oc3cc2cc(c3O[C@@H]2O[C@H](CO)[C@@H](O)[C@H](O)[C@H]2O[C@H]2C[C@](C)(N)[C@H](O)[C@H](C)O2)Oc2ccc(cc2Cl)[C@H]1O | broth dilution | ATCC25923 | – | 0.98 µg/mL |
| O=C(O)c1cccc2ccccc12 | – | – | – | > 128 µg/mL |
| Cc1cc(C#N)ccc1C(=O)Nc1ccc(C(=O)N[C@@H](CC(N)=O)C(=O)Nc2ccc(C(=O)Nc3ccc(C(=O)Nc4ccc(C(=O)O)cc4)c(O)c3OC(C)C)cc2)cc1 | – | ATCC29213 | – | 64 µg/mL |
| CCOc1ccc(-c2nc3ccccc3n2Cc2ccccc2)cc1 | broth dilution | ATCC29213 MSSA | – | 64 µg/mL |
| CC(C)Oc1c(NC(=O)c2ccc(NC(=O)[C@H](CC(N)=O)NC(=O)c3ccc(NC(=O)c4cccc([N+](=O)[O-])c4)cc3)cc2)ccc(C(=O)Nc2ccc(C(=O)O)cc2)c1O | – | ATCC29213 | – | > 64 µg/mL |
| Cc1cc(Nc2ncnc3ccc(NC4=NC(C)(C)CO4)cc23)ccc1Oc1ccn2ncnc2c1 | – | NCTC8325 | – | > 30 µM |
| NCCCC[C@H](N)C(=O)Nc1ccc(-n2nc(C(F)(F)F)cc2-c2ccc3c(ccc4ccccc43)c2)cc1 | broth dilution | ATCC29213 | 24 h | 4 µg/mL |
| c1ccc2[nH]c(-c3ccncc3)nc2c1 | broth dilution | ATCC29213 MSSA | – | 128 µg/mL |
| O=C1NC(=S)S/C1=C\c1ccc(-c2ccc(N(c3ccccc3)c3ccccc3)cc2)cc1 | broth dilution | ATCC6538 | – | 500 µg/mL |
| C[C@H]1c2cccc(O)c2C(=O)C2=C(O)[C@]3(O)C(=O)C(C(N)=O)=C(O)[C@@H](N(C)C)[C@@H]3[C@@H](O)[C@@H]21 | – | – | clinical isolate | 6.25 µg/mL |
| O=C1NC(=S)N/C1=C\c1ccc(-c2ccc(N(c3ccccc3)c3ccccc3)cc2)cc1 | broth dilution | ATCC6538 | – | > 1000 µg/mL |
| O=[N+]([O-])c1ccc(-c2nc3ccccc3[nH]2)cc1 | broth dilution | ATCC29213 MSSA | – | 128 µg/mL |
| CN(C)[C@@H]1C(O)=C(C(N)=O)C(=O)[C@@]2(O)C(O)=C3C(=O)c4c(O)cccc4[C@@](C)(O)[C@H]3C[C@@H]12 | – | 129 | clinical isolate | ≤ 0.1 µM |

| Compound | test | test system | conditions | MIC |
| --- | --- | --- | --- | --- |
| COc1ccc(NCc2ccc(Oc3ccccn3)cc2)cc1 | – | – | – | > 3.1 µg/mL |
| O=C(C[n+]1cc(-c2ccc(Cl)cc2)n2c1CCC2)Nc1ccc(Cl)c(Cl)c1 | – | – | – | 4 µg/mL |
| CC(C)n1nc(-c2ccc3oc(N)nc3c2)c2c(N)ncnc21 | – | NCTC8325 | – | > 30 µM |
| O=[N+]([O-])c1cccc(-c2nc3ccccc3[nH]2)c1 | broth dilution | ATCC29213 MSSA | – | 64 µg/mL |
| CCn1cc(C(=O)O)c(=O)c2cc(F)c(N3CCNCC3)cc21 | – | MRSA | – | 250 µg/mL |
| CNC(=O)c1ccccc1Sc1ccc2c(/C=C/c3ccccn3)n[nH]c2c1 | – | NCTC8325 | – | > 30 µM |
| Clc1ccc(Cn2c(-c3ccc(Cl)cc3)nc3ccccc32)cc1 | broth dilution | ATCC29213 MSSA | – | 8 µg/mL |
| CC(C)Oc1c(NC(=O)c2ccc(NC(=O)[C@H](CC(N)=O)NC(=O)c3ccc(NC(=O)c4ccc(C#N)cc4)cc3)cc2)ccc(C(=O)Nc2cc(C(=O)O)n(C)c2)c1O | – | ATCC29213 | – | 64 µg/mL |
| Cc1ccc2cccc(C(=O)O)c2c1 | – | – | – | > 128 µg/mL |
| CC1(C)S[C@@H]2[C@H](NC(=O)[C@H](N)c3ccccc3)C(=O)N2[C@H]1C(=O)O | broth dilution | 16339 | – | 64 µg/mL |
| CC(=O)Nc1ccc(C(=O)Nc2ccc(C(=O)N[C@@H](CC(N)=O)C(=O)Nc3ccc(C(=O)Nc4ccc(C(=O)Nc5ccc(C(=O)O)cc5)c(O)c4OC(C)C)cc3)cc2)cc1 | – | ATCC29213 | – | 64 µg/mL |
| CC1=NN(CNc2ccc(C(=O)O)cc2)C(=O)C1=NNn1c(-c2ccccc2)nc2ccccc2c1=O | broth dilution | – | 24 h | 50.5 µM |
| Fc1ccccc1NCc1ccc(Oc2ccccn2)cc1 | – | – | – | 1.6 µg/mL |
| COc1c(C)c(OC(=O)c2ccc(C)cc2)c(C)c(O)c1C(=O)/C=C/c1ccccc1 | broth dilution | ATCC25923 | – | 5000 µg/mL |
| COc1cc2nccc(Oc3ccc(NC(=O)NC4CC4)c(Cl)c3)c2cc1C(N)=O | – | NCTC8325 | – | > 30 µM |
| COc1c(C)c(OC(=O)c2ccccc2)c(C)c(O)c1C(=O)/C=C/c1ccccc1 | broth dilution | ATCC25923 | – | 5000 µg/mL |
| O=C(CCc1cc(O)c(O)c(O)c1)NCCCCCCCC[P+](c1ccccc1)(c1ccccc1)c1ccccc1.[Br-] | broth dilution | ATCC43300 MRSA | 18 h | 8 µg/mL |
| Cc1cc(Cl)cc2sc(N(CCCn3ccnc3)C(=O)c3ccco3)nc12 | – | ATCC25923 | – | 2.6 µM |
| CCCCCCC#Cc1cncc(-c2nnc(SCc3ccc([N+](=O)[O-])o3)n2C)c1 | – | MRSA | drug-resistant strain | ≥ 20 µg/mL |
| Cc1ccc(C)n1-c1ccc(-c2nnc(-c3ccccc3[N+](=O)[O-])[nH]2)cc1 | broth dilution | ATCC11632 | 18 h | 8 µg/mL |

| Compound | test | test system | conditions | MIC |
| --- | --- | --- | --- | --- |
| COc1cccc2cc(-c3nc([C@H]4CC[C@H](C(=O)O)CC4)n4ncnc(N)c34)[nH]c12 | – | NCTC8325 | – | > 30 µM |
| O=C(CCCCCCCCCC[P+](c1ccccc1)(c1ccccc1)c1ccccc1)Nc1cc(O)c(O)c(O)c1.[Br-] | broth dilution | ATCC43300 MRSA | 18 h | 2 µg/mL |
| CC(=O)NC[C@H]1CN(c2ccc(N3CCOCC3)c(F)c2)C(=O)O1 | broth dilution | MRSA NRS382 USA100 | drug-resistant strain | 2 µg/mL |
| CC(=O)NCN1N=C(C)C(=NNn2c(-c3ccccc3)nc3ccccc3c2=O)C1=O | broth dilution | – | 24 h | 59.9 µM |
| O=C(O)CN1C(=O)/C(=C/c2ccc(-c3ccc(N(c4ccccc4)c4ccccc4)cc3)cc2)NC1=S | broth dilution | ATCC25923 | – | 3.9 µg/mL |
| CC1(C)S[C@@H]2[C@H](NC(=O)[C@H](N)c3ccccc3)C(=O)N2[C@H]1C(=O)O | broth dilution | ATCC25923 | 16 h | 0.15 µg/mL |
| C/C=C(\C)c1cc(OC(=O)c2c(C)c(Cl)c(O)c(Cl)c2O)c(C)c(O)c1C(=O)O | broth dilution | CCARM3090 | – | 64 µg/mL |
| C=CCn1c(-c2ccc(Cl)cc2)nc2ccccc21 | broth dilution | ATCC29213 MSSA | – | 64 µg/mL |
| C[n+]1c(/C=C/c2c[nH]c3ccccc23)cc(/C=C2\Sc3ccccc3N2CCCN2CCOCC2)c2ccccc21.[I-] | broth dilution | ATCCBAA44 | – | 8 µg/mL |
| C[S+]([O-])c1ccc(-c2nc(-c3ccc(F)cc3)c(-c3ccncc3)[nH]2)cc1 (stereo not shown) | – | NCTC8325 | – | > 30 µM |
| Cc1ccc(C)n1-c1ccc(-c2nnc(-c3cccc([N+](=O)[O-])c3)[nH]2)cc1 | broth dilution | ATCC11632 | 18 h | 8 µg/mL |
| CC(C)(O/N=C(\C(=O)N[C@@H]1C(=O)N2C(C(=O)[O-])=C(C[n+]3ccccc3)CS[C@H]12)c1csc(N)n1)C(=O)O | – | MRSA | 18 h | > 128 µg/mL |
| C/C=C(\C)c1cc(O)c(C)c(OC(=O)c2c(C)c(Cl)c(O)c(Cl)c2O)c1 | broth dilution | 6917 | – | 8 µg/mL |
| NC[C@H]1O[C@H](O[C@H]2[C@H](O)[C@@H](O[C@H]3O[C@H](CO)[C@@H](O)[C@H](N)[C@H]3O)[C@H](N)C[C@@H]2N)[C@H](N)C[C@@H]1O | – | 147 | clinical isolate | 6.25 µM |
| C/C=C(\C)c1cc(O)c(C)c(OC(=O)c2c(C)cc(O)c(Cl)c2O)c1 | broth dilution | ATCC29213 | – | 8 µg/mL |
| CC(C)Oc1c(NC(=O)c2ccc(NC(=O)[C@H](CC(N)=O)NC(=O)c3ccc(NC(=O)c4ccc(C5(C(F)(F)F)N=N5)cc4)cc3)cc2)ccc(C(=O)Nc2ccc(C(=O)O)cc2)c1O | – | ATCC29213 | – | > 64 µg/mL |
| CN[C@H](CC(C)C)C(=O)N[C@H]1C(=O)N[C@@H](CC(N)=O)C(=O)N[C@H]2C(=O)N[C@H]3C(=O)N[C@H](C(=O)N[C@H](C(=O)O)c4cc(O)cc(O)c4-c4cc3ccc4O)[C@H](O)c3ccc(c(Cl)c3)Oc3cc2cc(c3O[C@@H]2O[C@H](CO)[C@@H](O)[C@H](O)[C@H]2O[C@H]2C[C@](C)(N)[C@H](O)[C@H](C)O2)Oc2ccc(cc2Cl)[C@H]1O | broth dilution | 16339 | – | 1 µg/mL |
| Cc1cc2c([nH]c3ccccc32)c2c1C(=O)C=CC2=O | – | ATCC29213 | – | 64 µg/mL |
